Data published in publication PMC9839614 (Cancer cell, 2022).
pIC50: −log10 of the molar value.

How the values were obtained:
[1] = first-in-human study, advanced solid tumors; cited from earlier work
[2] = system: MOLM-13 parental cells; test: Drug treatment IC50 measurement; type: cell-based; conditions: Homo sapiens, MOLM-13, read-out: IC50 (cell viability)
Summary of the method: (§1)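 MOLM-13 cells (parental or venetoclax-resistant) were plated and exposed to the test compound across a range of concentrations, with at least three technical replicates per concentration per cell line. Viability was read by CellTiter-Glo luminescence. IC50 was calculated from technical triplicates within each experiment, over n=3 experiments, and reported as mean with SEM.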

[3] = system: RNA splicing in MOLM-13 cells; test: RNA-seq alternative splicing analysis; type: cell-based, human; conditions: 48 hours, SM09419 100 nM, venetoclax 10 nM
Summary of the method: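 Total RNA was extracted from MOLM-13 cells with an RNeasy column kit for RNA-seq. Before downstream analysis, FASTQ reads were trimmed of sequencing adapters and of low-quality reads (Q<15).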

[4] = system: venetoclax-resistant MOLM-13 cell lines; test: Drug treatment IC50 measurement; type: cell-based, human
Summary of the method: as §1

Structure (SMILES) | Grade 3 anemia rate [1] | pIC50 [2] | Effect on RNA splicing [3] | pIC50 ([4]; Homo sapiens, MOLM-13, 504 h, read-out: IC50 (cell viability)) | IC50 of resistant cell lines relative to parental cells ([4]; venetoclax-resistant vs parental MOLM-13)
CN1CCN(c2cc(C(=O)Nc3cc4cc(-c5cnn(C)c5)ccc4cn3)ccn2)CC1 [Cirtuvivint] | < 15% |  |  |  | 
CC1(C)CCC(CN2CCN(c3ccc(C(=O)NS(=O)(=O)c4ccc(NCC5CCOCC5)c([N+](=O)[O-])c4)c(Oc4cnc5[nH]ccc5c4)c3)CC2)=C(c2ccc(Cl)cc2)C1 [venetoclax] |  | ~7.82 | no significant effects on RNA splicing | < 7.00 | approximately six times greater
